Screening data as filed in PubChem.
Tb MetRS inh = blocks T. brucei methionyl-tRNA synthetase activity; purified T. brucei MetRS, ATP depletion, Kinase-Glo luminescence; inhibition, % at 11.9 µM; 360,000 tested, 0.4% active; AID 624268;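 active means inhibition above a per-plate cutoff of the control wells' mean inhibition plus 3 SD, cut at about 5.5% in these data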;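 further: 0% = DMSO wells median and 100% = median of wells with control inhibitor compound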
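Measured by: Kinase-Glo luciferase luminescence reporting remaining unconsumed ATP. Material: purified T. brucei MetRS enzyme. Doses: 11.9 µM compound single dose, 0.9% DMSO. Medium: HEPES buffer containing pyrophosphatase, BSA, spermine, DTT. Times: 15 min preincubation, 2 h reaction, all 25 °C. Reagent: methionine, ATP and bulk E. coli tRNA.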
DAGLB inh = blocks human DAGLB lipase activity. HEK293T DAGLB membrane lysate, EnzChek fluorogenic substrate. 340,000 tested, 0.059% active. inhibition, % at 5.17 µM. AID 504411. Q8NCG7; in the data active means inhibition above about 34%;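 further: 0% = enzyme with vehicle and 100% = wells lacking enzyme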
PLCb3 inh = PLC-beta3 (human) inhibition, primary screen. Purified PLC-beta3, fluorogenic substrate, fluorescence. inhibition, % at 12.2 µM. 370,000 tested, 0.18% active. AID 720704; in the data active means inhibition above about 11%;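 further: 0% = median of compound wells on plate and 100% = full blocker control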
PLCg1 inh = inhibitors of human phospholipase C gamma1; AID 720700; purified PLC-gamma1, fluorogenic substrate, fluorescence; P19174; inhibition, % at 12.2 µM; 370,000 tested, 0.84% active
sPLA2-III inh = Inhibits HGIII-sPLA2 liposome hydrolysis, primary screen. Q9NZ20. QFRET BODIPY PC-A2 liposome hydrolysis, fluorescence. inhibition, % at 12.2 µM. 370,000 tested, 0.56% active;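 active means inhibition above mean plus 3 SD of compounds lying within the high and low control bounds, cut at about 19% in these data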;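 further: 0% = median of test compound wells and 100% = no enzyme DMSO wells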
Target sequence (Q9NZ20 whole entry, looked up): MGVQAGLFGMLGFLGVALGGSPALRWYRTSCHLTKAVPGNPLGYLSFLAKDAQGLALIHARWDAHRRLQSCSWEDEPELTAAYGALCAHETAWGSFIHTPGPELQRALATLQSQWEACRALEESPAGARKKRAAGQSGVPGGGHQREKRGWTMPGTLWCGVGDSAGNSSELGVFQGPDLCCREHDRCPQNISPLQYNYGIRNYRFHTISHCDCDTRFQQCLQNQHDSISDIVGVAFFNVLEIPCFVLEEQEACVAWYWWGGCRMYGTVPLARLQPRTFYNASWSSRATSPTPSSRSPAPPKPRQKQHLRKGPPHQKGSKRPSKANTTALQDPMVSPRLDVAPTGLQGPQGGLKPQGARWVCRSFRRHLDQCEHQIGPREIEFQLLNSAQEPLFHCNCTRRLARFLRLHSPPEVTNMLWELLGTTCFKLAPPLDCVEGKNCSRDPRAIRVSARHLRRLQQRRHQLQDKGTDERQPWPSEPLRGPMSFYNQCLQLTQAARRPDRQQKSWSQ
Tb MetRS conf = confirmation of Trypanosoma brucei MetRS inhibitors | 1,400 tested, 93% active | shares compounds with Tb MetRS inh | T. brucei MetRS enzyme, luminescence (ATP depletion) | inhibition, % at 11.9 µM; in the data active means inhibition above about 7%
Jurkat cytotox = kills Jurkat cells in T. brucei MetRS counterscreen; shares compounds with Tb MetRS inh; Jurkat cells viability, ATP luminescence; inhibition, % at 8.3 µM; 1,400 tested, 12% active; AID 624413; in the data active means inhibition above about 15%;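 further: 0% = vehicle and 100% = reference inhibitor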
TbMetRS FP orth = T. brucei MetRS inhibition, orthogonal assay | shares compounds with Tb MetRS inh | purified T. brucei MetRS, fluorescence polarization | inhibition, % at 11.9 µM | 1,400 tested, 44% active | AID 651607; in the data active means inhibition above about 17%;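 further: 0% = vehicle wells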
PLCg1 ctr = PLC-gamma1 inhibition, counter-screen for PLC-beta3 hits; shares compounds with PLCg1 inh; purified PLC-gamma1, fluorogenic substrate, fluorescence; inhibition, % at 12.3 µM; 3,300 tested, 3.1% active
PLCbeta3 conf = human PLC-beta3 inhibition, confirmation; 3,300 tested, 1% active; purified PLC-beta3, fluorogenic substrate fluorescence; AID 743261; shares compounds with PLCg1 inh; inhibition, % at 12.3 µM; in the data active means inhibition above about 11%
* = called active by the depositor; i = inactive; · = no result shown; ! = not confirmed by another sample. An excerpt weighted towards active compounds, which were near 1.9% of everything screened. Unless noted, no stated cut-off is given here; in the data, active means inhibition above about 9.5%; inactive means the rest.

SMILES | Tb MetRS inh | DAGLB inh | PLCb3 inh | PLCg1 inh | sPLA2-III inh | others
CCN(CC)C(=O)c1ccc(NC(=O)c2cccc(C(F)(F)F)c2)cc1 | -0.3 | 1.0 | -4.3 | 3.1 | 1.4
C=CCN(CC#CCO)Cc1ccc(OC)cc1OC | · | · | -0.7 | -3.4 | 3.5
CC(c1ccccc1)n1cncc1C(=O)O (stereo unspecified) | -0.6 | 0.8 | 5.7 | 10.9* | 13.7 | PLCg1 ctr=-6.4;PLCbeta3 conf=-4.6
O=C1NCN(c2ccccc2)C12CCN(C(c1cccc3ccccc13)c1nnnn1C1CCCCC1)CC2 (stereo unspecified) | -0.6 | · | 2.7 | 12.5* | 2.6 | PLCg1 ctr=-1.1;PLCbeta3 conf=-3.4
CC(C)C[C@H]1N=C(c2ccccc2)c2ccccc2N(CC(=O)NC(C)(C)C)C1=O | · | · | 4.7 | 0.6 | -0.1
O=P(O)(O)C12CC3CC(CC(C3)C1)C2 | -0.4 | 1.8 | 8.8 | 12.8* | -2.1 | PLCg1 ctr=-3.8;PLCbeta3 conf=-1.4
COc1ccc(Cn2c(N)c(C(=O)NCc3ccco3)c3nc4ccccc4nc32)cc1OC | 8.0* | 2.1 | i | -484.9 | -25.5 | Tb MetRS conf=5.3;Jurkat cytotox=14.4;TbMetRS FP orth=11.4
CN(C)CCN(CC1CCCN(Cc2ccccc2F)C1)C(=O)Cc1ccccc1F (stereo unspecified) | -0.5 | -0.6 | -3.5 | 1.1 | -12.3
Cc1ccc(OC(=O)N(C)C[C@H]2OCc3cnnn3CCCC(=O)N([C@@H](C)CO)C[C@@H]2C)cc1 | · | · | 0.3 | 0.2 | 3.4
COC1CC=C2CCN3CCC4=C(CC(=O)OC4)C23C1 (stereo unspecified) | · | · | -1.9 | 3.3 | -1.4
CCN(CC)C(=O)c1ccc(NC(=O)c2ccc(-n3cncn3)c([N+](=O)[O-])c2)cc1 | 8.0* | 0.4 | -20.1 | 2.0 | -1.8 | Tb MetRS conf=43.2*;Jurkat cytotox=7.8;TbMetRS FP orth=25.7*
O=C1NCN(c2ccccc2)C12CCN(C(CCc1ccccc1)c1nnnn1Cc1ccccc1)CC2 (stereo unspecified) | 0.2 | · | 1.0 | -3.1 | 7.1
CSCCC(c1nnnn1Cc1ccccc1)N1CCC2(CC1)C(=O)NCN2c1ccccc1 (stereo unspecified) | 0.1 | · | 1.3 | 11.1* | -6.1 | PLCg1 ctr=-0.9;PLCbeta3 conf=-0.5
CC(C)C(C(=O)NC(C)(C)C)N1C(=O)CN=C(c2ccccc2)c2ccccc21 (stereo unspecified) | · | · | 0.7 | -1.7 | 1.7
N#Cc1cn(C2OC(CO)C(O)C2O)c2ncnc(N)c12 (stereo unspecified) | 0.0 | -1.8 | 6.4 | -4.1 | -3.0
Cc1nc2c(=O)n(C)c(=O)nc-2n(C)n1 | 30.4* | -32.8 | 6.4 | 59.8* | -2.6 | Tb MetRS conf=21.6*;Jurkat cytotox=91.4*;TbMetRS FP orth=12.1
CCC(=NCc1ccco1)c1c(O)n(C2CCCCC2)c(=O)[nH]c1=O | -0.7 | 7.6 | 12.4* | 0.6 | -11.1 | PLCg1 ctr=-1.5;PLCbeta3 conf=20.8*
Cc1ccc2nc3c(cc2c1)CC1(C(=O)N(C)C(=O)N(C)C1=O)C1CCCCN31 (stereo unspecified) | 0.8 | 2.4 | -31.9 | -26.7 | -4.5
COc1ccc(OC)c(NP(=O)(Oc2ccccc2)Oc2ccccc2)c1 | -0.2 | -4.7 | -0.6 | 11.0* | -16.7 | PLCg1 ctr=-0.7;PLCbeta3 conf=0.8
CCCC(=O)N1c2ccc(Cl)cc2C(c2ccccc2)=NCC1C(=O)NC(C)(C)C (stereo unspecified) | · | · | -1.1 | -3.3 | -1.0
NC(=O)c1cn(C2OC(CO)C(O)C2O)c2ncnc(N)c12 (stereo unspecified) | 5.9*! | -4.9 | 1.6 | 2.3 | 3.1 | Tb MetRS conf=12.1*;Jurkat cytotox=96.8*;TbMetRS FP orth=11.9
Cc1ccc2nc3c(cc2c1)CC1(C(=O)N(C)C(=O)N(C)C1=O)C1COCCN31 (stereo unspecified) | 7.1* | 3.1 | -41.3 | -32.1 | 2.2 | Tb MetRS conf=4.1;Jurkat cytotox=-4.8;TbMetRS FP orth=6.8
CCN(CC)CCCN=Cc1c(O)n(CCc2ccc(OC)c(OC)c2)c(=O)[nH]c1=O | 0.4 | 1.0 | 0.3 | 18.3* | 4.3 | PLCg1 ctr=-2.1;PLCbeta3 conf=-0.2
COc1ccc([C@@H]2C[C@H]3[C@@H](CN2)CON3C)cc1 | · | · | 0.0 | -0.5 | -1.0
O=C1Nc2ccccc2C1Cc1nc2ccccc2c(=O)n1-c1ccccc1 (stereo unspecified) | 9.1* | 2.2 | -11.7 | -4.6 | -12.1 | Tb MetRS conf=6.2*;Jurkat cytotox=-4.8;TbMetRS FP orth=10.3
SMILES | Tb MetRS inh | DAGLB inh | PLCb3 inh | PLCg1 inh | sPLA2-III inh | others
Clc1ccc(C(c2ccc(Cl)cc2)n2cc[n+](CC(OCc3ccc(Cl)cc3Cl)c3ccc(Cl)cc3Cl)c2)cc1 (stereo unspecified) | 8.7* | 20.3 | 3.8 | 4.2 | -87.6 | Tb MetRS conf=13.3*;Jurkat cytotox=82.0*;TbMetRS FP orth=178.0*
CSc1ccc(C(=O)C2CCCN(Cc3cc4ccccc4[nH]3)C2)cc1 (stereo unspecified) | 7.1* | -3.8 | -1.2 | 3.9 | -14.5 | Tb MetRS conf=14.8*;Jurkat cytotox=7.7;TbMetRS FP orth=-1.7
COP(=O)(OC)C(C)NC(=O)OCc1ccccc1 (stereo unspecified) | · | · | 2.0 | 0.7 | 6.8
CN1C(=O)C(Cc2nc3ccccc3c(=O)n2-c2ccccc2)c2ccccc21 (stereo unspecified) | 0.3 | 0.2 | -1.7 | 0.0 | -15.1
COC(=O)C1=C[C@H]([C@@H](C)[C@H](OC)c2ccccc2Br)[C@@H]2[C@H]1c1ccccc1N2C | · | · | -2.4 | -1.7 | 3.8
COc1ccc(CC(=O)N(CCN(C)C)CC2CCCN(Cc3ccccc3F)C2)cc1 (stereo unspecified) | 0.8 | -1.3 | -0.7 | 13.3* | -13.8 | PLCg1 ctr=-1.4;PLCbeta3 conf=-2.1
COC(=O)c1cncn1C(C)c1ccccc1 (stereo unspecified) | 0.2 | 2.4 | 3.0 | 3.0 | 4.9
O=C(NCCN1CCC2(CC1)C(=O)NCN2c1ccccc1)c1ccc(Cl)cc1 | · | · | 1.7 | 0.8 | 1.6
CC(C)(C)NC(=O)C1CN=C(c2ccccc2)c2cc(Cl)ccc2N1C(=O)C1CCC1 (stereo unspecified) | · | · | -2.9 | -4.8 | -1.7
CC1CCC/C=C/C2CC(O)CC2C(O)/C=C/C(=O)O1 (stereo unspecified) | -1.6 | -3.1 | 6.7 | 14.7* | 9.3 | PLCg1 ctr=-7.9;PLCbeta3 conf=-1.8
CN1CC[C@@H]2CN[C@H](c3ccccc3)C[C@@H]21 | · | · | -26.3 | -19.9 | 5.4
Nc1c(C(=O)NC2CCCC2)c2nc3ccccc3nc2n1CC1CCCO1 (stereo unspecified) | 7.5* | -3.0 | i | i | -13.1 | Tb MetRS conf=4.9;Jurkat cytotox=-1.4;TbMetRS FP orth=5.2
Cc1cc(N2CCNC[C@H]2C)ccc1N1CC[C@H](O)C1 | · | · | -3.2 | -0.3 | -0.8
